In ChEMBL document CHEMBL4414574, “Structure-Based Discovery and Development of a Series of Potent and Selective Bromodomain and Extra-Terminal Protein Inhibitors” (J Med Chem, 2019):
Active and inactive are the calls of the source. The rule behind the calls is not given here.

Key:
[1] = target: Bromodomain and PHD finger-containing protein 3 (Homo sapiens) (UniProt Q9ULD4); assay: Binding affinity to human partial length BRPF3 (E588 to G701 residues) expressed in Escherichia coli BL21 cells assessed as residual binding level at 1 uM measured after 1 hr by quantitative PCR based BROMOscan assay relative to control
In short: (§1)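 A BROMOScan competition-binding panel of 32 bromodomains was run at a single 1 μM compound concentration. Results are primary-screen 'Percent Control', where lower values indicate stronger binding.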

[2] = target: Bromodomain-containing protein 7 (Homo sapiens) (UniProt Q9NPI1); assay: Binding affinity to human partial length BRD7 (L125 to R254 residues) expressed in […] assessed as residual binding level at 1 uM measured after 1 hr by quantitative PCR based BROMOscan assay relative to control; in short: as §1
[3] = AUC (0 to t) in dog plasma at 1 mg/kg, iv; type: ADME, organism-based, Canis lupus familiaris
In short: (§2)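 Compound was given orally or intravenously in 1% DMSO/0.5% HPMC vehicle. Concentrations in plasma, or in brain where stated, gave Tmax, Cmax, T1/2, AUC0-t and AUC0-inf.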

[4] = target: Bromodomain-containing protein 2 (Homo sapiens) (UniProt P25440); assay: Inhibition of BRD2 bromodomain 2 (unknown origin)
In short: (§3)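 Bromodomain binding panel (32 bromodomains) screened at 1 μM; primary binding read-out reported as percent of control, lower values meaning stronger binding.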

[5] = Tmax in ICR mouse plasma at 50 mg/kg, po administered via gavage measured after 0.25 to 24 hrs by UPLC/MS analysis; type: ADME, organism-based
In short: (§4)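 Male ICR mice dosed orally at 50 mg/kg in 1% DMSO/0.5% HPMC; drug measured in plasma and brain.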

[6] = AUC (0 to t) in ICR mouse plasma at 50 mg/kg, po administered via gavage measured after 0.25 to 24 hrs by UPLC/MS analysis; type: ADME, organism-based; design: time lower 0.25 hr, dose 50 mg/kg, time upper 24 hr, route oral
In short: (§5)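 Male ICR mice were dosed orally in 1% DMSO/0.5% HPMC vehicle. Plasma (and brain, where stated) concentrations gave Tmax, Cmax, T1/2, AUC0-t and AUC0-inf.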

[7] = AUC (0 to infinity) in ICR mouse plasma at 100 mg/kg, po administered via gavage measured after 0.25 to 24 hrs by UPLC/MS analysis; type: ADME, organism-based; design: dose 100 mg/kg, time infinity, route oral; in short: as §5
[8] = tested on: MV4-11; assay: Induction of apoptosis in human MV4-11 cells assessed as decrease in full-length caspase-8 level at 10 to 1000 nM after 24 hrs by Western blot analysis; type: functional, cell-based
In short: (§6)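 MV4-11 cells exposed to compound at the indicated doses for 24 h; lysates probed by Western blotting for the target protein, with GAPDH as loading control.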

[9] = tested on: AGS; assay: Antiproliferative activity against human AGS cells after 72 hrs by CCK8 or SRB assay; type: functional, cell-based
[10] = target: Cytochrome P450 2D6 (Homo sapiens, UniProt P10635); assay: Time-dependent inhibition of CYP2D6 in human liver microsomes at 10 uM using dextromethorphan as substrate preincubated up to 30 mins followed by NADPH generating system addition and measured after 10 mins; type: ADME
In short: (§7)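 Human liver microsomes 0.2 mg/mL, 100 mM phosphate pH 7.4, 10 μM test compound, preincubated 0, 5, 10 and 30 min at 37 °C; then NADPH plus probe cocktail (5 μM midazolam, 50 μM testosterone, 5 μM dextromethorphan, 10 μM diclofenac, 50 μM phenacetin, 50 μM S-(+)-mephenytoin) added; 10 min reaction; kobs in units of 10^-4/min.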

[11] = tested on: KG-1; assay: Antiproliferative activity against human KG1 cells after 72 hrs by CCK8 or SRB assay; type: functional, cell-based
[12] = target: T1, Bromodomain-containing protein 4 (Homo sapiens, UniProt O60885); assay: Inhibition of BRD4 in human MV4-11 cells assessed as reduction in BCL2 phosphorylation at ser70 residues after 24 hrs by Western blot analysis; type: cell-based
In short: (§8)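 MV4-11 cells exposed to graded doses for 24 h; lysates immunoblotted for phospho-BCL2, with GAPDH as loading control.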

[13] = Tmax in rat brain at 50 mg/kg, po; type: ADME, organism-based
In short: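 Rats dosed orally at 50 mg/kg in 1% DMSO/0.5% HPMC; drug measured in plasma and brain.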

[14] = species: Homo sapiens; assay: Antiproliferative activity against human TY82 cells after 72 hrs by CCK8 or SRB assay; type: functional, cell-based
[15] = AUC (0 to infinity) in rat plasma at 50 mg/kg, po; type: ADME, organism-based; design: dose 50 mg/kg, time infinity, route oral; in short: as §2
[16] = Bioavailability in rat at 3 mg/kg, iv; type: ADME, organism-based; details: in vivo
[17] = AUC (0 to infinity) in ICR mouse brain at 50 mg/kg, po administered via gavage measured after 0.25 to 24 hrs by UPLC/MS analysis; type: ADME, organism-based; design: dose 50 mg/kg, route oral, time infinity; in short: as §5
[18] = target: Bromodomain adjacent to zinc finger domain protein 2B (Homo sapiens) (UniProt Q9UIF8); assay: Binding affinity to human partial length BAZ2B (S2054 to S2168 residues) expressed in Escherichia coli BL21 cells assessed as residual binding level at 1 uM measured after 1 hr by quantitative PCR based BROMOscan assay relative to control; in short: as §1
[19] = Half life in rat plasma at 10 mg/kg, po; type: ADME, organism-based
[20] = tested on: MV4-11; assay: Induction of apoptosis in human MV4-11 cells assessed as reduction in c-IAP2 level after 24 hrs by Western blot analysis; type: functional, cell-based
[21] = tested on: MV4-11; assay: Induction of apoptosis in human MV4-11 cells assessed as reduction in BIM level after 24 hrs by Western blot analysis; type: functional, cell-based; in short: as §6
[22] = target: Cytochrome P450 2C9 (Homo sapiens, UniProt P11712); assay: Time-dependent inhibition of CYP2C9 in human liver microsomes at 10 uM using diclofenac as substrate preincubated up to 30 mins followed by NADPH generating system addition and measured after 10 mins; type: ADME; in short: as §7
[23] = tested on: MV4-11; assay: Induction of apoptosis in human MV4-11 cells assessed as increase in cleaved caspase-7 level after 24 hrs by Western blot analysis; type: functional, cell-based; in short: as §6
[24] = target: T1, Bromodomain-containing protein 4; assay: Inhibition of BRD4 in human MV4-11 cells assessed as reduction in BCL2 phosphorylation at Thr56 residues after 24 hrs by Western blot analysis; type: cell-based; in short: as §8
[25] = tested on: A549; assay: Antiproliferative activity against human A549 cells after 72 hrs by CCK8 or SRB assay; type: functional, cell-based
[26] = target: Bromodomain and WD repeat-containing protein 1 (Homo sapiens) (UniProt Q9NSI6); assay: Binding affinity to human partial length BRWD1 (A1310 to E1430 residues) expressed in Escherichia coli BL21 cells assessed as residual binding level at 1 uM measured after 1 hr by quantitative PCR based BROMOscan assay relative to control; in short: as §1
[27] = Half life in rat plasma at 50 mg/kg, po; type: ADME, organism-based
[28] = AUC (0 to infinity) in rat plasma at 10 mg/kg, po; type: ADME, organism-based; design: dose 10 mg/kg, route oral, time infinity; in short: as §2
[29] = Ratio of drug level in brain to plasma in ICR mouse at 50 mg/kg, po administered via gavage measured after 0.25 to 24 hrs by UPLC/MS analysis; type: ADME, organism-based; in short: as §4
[30] = tested on: MV4-11; assay: Induction of apoptosis in human MV4-11 cells assessed as reduction in BCL-2 mRNA expression after 24 hrs by real time qPCR analysis; type: functional, cell-based
[31] = target: Histone acetyltransferase p300 (Homo sapiens) (UniProt Q09472); assay: Inhibition of EP300 (unknown origin) at 1 uM; in short: as §3

Bromodomain-containing protein 2 (Homo sapiens), sequence (P25440 whole entry, looked up): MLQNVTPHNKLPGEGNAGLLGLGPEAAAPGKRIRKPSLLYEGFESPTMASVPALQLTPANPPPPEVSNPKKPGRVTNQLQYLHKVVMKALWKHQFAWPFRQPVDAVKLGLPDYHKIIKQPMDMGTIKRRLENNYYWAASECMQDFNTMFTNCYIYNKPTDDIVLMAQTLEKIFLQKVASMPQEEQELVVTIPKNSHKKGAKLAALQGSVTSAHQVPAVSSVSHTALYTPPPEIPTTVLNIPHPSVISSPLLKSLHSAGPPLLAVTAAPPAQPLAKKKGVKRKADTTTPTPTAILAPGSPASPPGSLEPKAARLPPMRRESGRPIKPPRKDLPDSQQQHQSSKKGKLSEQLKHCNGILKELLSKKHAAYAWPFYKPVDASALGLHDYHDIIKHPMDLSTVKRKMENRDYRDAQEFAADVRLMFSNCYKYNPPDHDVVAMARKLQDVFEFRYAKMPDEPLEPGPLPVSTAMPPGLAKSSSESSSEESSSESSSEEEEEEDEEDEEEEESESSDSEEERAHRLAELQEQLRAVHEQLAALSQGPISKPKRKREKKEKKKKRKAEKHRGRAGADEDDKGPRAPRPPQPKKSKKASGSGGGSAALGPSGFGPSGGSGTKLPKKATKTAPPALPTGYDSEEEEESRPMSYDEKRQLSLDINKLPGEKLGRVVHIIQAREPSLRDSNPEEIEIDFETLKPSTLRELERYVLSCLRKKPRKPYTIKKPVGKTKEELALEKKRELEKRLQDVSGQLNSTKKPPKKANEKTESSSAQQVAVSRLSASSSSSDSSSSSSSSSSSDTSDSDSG
Bromodomain and PHD finger-containing protein 3 (Homo sapiens), sequence (Q9ULD4 whole entry, the tested form may be a part): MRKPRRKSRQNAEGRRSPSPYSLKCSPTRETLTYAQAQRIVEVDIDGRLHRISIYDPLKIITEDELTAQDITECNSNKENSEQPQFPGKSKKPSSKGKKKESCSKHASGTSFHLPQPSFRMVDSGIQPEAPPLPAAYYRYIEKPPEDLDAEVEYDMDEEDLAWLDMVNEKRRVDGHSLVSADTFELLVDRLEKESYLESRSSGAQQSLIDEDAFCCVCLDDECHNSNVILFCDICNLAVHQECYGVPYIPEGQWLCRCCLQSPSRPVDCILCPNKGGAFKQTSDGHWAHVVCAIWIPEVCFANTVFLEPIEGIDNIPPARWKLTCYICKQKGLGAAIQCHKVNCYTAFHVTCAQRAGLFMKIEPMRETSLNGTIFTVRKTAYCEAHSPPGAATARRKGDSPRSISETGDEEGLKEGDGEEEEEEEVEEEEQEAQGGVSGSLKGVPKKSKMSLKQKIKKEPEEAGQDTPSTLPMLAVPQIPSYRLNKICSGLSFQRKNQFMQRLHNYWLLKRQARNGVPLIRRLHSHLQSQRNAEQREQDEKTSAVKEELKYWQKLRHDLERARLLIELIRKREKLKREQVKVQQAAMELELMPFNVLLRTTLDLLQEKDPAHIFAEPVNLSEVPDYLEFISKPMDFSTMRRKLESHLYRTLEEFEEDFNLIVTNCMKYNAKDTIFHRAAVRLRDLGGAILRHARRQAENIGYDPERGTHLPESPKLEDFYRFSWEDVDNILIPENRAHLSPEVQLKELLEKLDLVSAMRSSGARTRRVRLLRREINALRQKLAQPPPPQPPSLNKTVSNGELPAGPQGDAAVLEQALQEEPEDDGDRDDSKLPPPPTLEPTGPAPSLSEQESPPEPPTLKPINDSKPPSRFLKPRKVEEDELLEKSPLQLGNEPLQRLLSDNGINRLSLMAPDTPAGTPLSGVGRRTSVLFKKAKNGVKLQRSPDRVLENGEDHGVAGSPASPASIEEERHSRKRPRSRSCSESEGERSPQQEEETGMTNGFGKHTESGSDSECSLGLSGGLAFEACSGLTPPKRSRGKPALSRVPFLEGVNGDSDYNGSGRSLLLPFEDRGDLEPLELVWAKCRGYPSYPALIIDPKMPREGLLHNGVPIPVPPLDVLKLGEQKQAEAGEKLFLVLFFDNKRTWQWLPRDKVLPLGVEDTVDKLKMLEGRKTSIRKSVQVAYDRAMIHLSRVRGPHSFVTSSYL
Bromodomain adjacent to zinc finger domain protein 2B (Homo sapiens), sequence (Q9UIF8 whole entry, the tested form may be a part): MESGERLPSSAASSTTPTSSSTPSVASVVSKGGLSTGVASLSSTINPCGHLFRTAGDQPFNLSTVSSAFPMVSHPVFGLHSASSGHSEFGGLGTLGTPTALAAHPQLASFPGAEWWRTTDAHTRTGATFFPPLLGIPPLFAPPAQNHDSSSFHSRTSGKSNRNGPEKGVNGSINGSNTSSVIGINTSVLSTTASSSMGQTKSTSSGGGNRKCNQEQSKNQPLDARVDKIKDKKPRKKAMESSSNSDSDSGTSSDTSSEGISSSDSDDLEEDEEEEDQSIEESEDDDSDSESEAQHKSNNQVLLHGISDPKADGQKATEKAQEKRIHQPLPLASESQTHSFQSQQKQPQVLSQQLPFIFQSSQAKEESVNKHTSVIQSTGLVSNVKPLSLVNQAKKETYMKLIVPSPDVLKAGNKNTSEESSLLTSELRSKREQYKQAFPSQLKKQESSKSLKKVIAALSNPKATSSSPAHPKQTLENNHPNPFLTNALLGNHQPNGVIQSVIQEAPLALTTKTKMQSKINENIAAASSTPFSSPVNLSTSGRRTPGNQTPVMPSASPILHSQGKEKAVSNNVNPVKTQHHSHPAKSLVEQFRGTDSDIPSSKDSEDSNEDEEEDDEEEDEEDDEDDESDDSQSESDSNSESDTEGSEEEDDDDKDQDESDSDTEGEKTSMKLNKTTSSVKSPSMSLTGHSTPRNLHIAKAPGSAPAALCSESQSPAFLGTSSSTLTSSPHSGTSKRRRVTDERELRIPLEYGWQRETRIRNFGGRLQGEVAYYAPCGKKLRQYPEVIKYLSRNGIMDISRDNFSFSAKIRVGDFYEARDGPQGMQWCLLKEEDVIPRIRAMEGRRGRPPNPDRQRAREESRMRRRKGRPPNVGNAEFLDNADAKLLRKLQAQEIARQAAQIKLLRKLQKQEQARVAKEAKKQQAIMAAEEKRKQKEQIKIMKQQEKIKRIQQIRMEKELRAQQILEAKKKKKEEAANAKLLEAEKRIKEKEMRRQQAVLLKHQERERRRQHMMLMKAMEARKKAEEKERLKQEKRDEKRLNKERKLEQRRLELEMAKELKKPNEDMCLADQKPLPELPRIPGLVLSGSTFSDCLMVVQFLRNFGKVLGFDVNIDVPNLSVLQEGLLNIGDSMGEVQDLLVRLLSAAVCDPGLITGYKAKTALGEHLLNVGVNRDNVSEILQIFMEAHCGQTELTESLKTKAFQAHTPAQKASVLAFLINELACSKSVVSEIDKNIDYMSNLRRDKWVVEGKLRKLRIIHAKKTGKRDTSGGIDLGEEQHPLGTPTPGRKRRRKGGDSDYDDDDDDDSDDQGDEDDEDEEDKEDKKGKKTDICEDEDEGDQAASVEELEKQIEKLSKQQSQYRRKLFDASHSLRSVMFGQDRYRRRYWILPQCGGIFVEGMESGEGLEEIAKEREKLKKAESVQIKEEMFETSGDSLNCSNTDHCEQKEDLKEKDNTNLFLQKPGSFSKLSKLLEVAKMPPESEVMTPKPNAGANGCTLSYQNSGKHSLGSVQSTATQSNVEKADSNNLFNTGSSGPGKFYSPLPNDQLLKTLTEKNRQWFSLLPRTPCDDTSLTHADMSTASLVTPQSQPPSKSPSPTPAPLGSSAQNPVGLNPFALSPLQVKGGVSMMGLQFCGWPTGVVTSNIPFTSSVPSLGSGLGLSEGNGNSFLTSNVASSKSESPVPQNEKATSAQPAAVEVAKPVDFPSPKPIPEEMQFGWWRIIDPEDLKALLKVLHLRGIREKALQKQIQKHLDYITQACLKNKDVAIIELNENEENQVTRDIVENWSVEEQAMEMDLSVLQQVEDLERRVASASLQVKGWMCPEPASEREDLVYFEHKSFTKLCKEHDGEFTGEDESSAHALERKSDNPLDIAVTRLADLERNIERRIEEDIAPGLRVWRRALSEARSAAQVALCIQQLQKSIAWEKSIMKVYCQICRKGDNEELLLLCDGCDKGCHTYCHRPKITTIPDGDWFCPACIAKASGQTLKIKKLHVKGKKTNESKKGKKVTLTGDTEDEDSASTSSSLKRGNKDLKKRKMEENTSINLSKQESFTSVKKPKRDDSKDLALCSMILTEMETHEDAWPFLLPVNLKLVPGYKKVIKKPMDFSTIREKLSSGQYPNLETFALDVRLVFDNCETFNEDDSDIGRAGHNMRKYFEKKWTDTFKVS
Cytochrome P450 2D6, sequence (P10635 whole entry): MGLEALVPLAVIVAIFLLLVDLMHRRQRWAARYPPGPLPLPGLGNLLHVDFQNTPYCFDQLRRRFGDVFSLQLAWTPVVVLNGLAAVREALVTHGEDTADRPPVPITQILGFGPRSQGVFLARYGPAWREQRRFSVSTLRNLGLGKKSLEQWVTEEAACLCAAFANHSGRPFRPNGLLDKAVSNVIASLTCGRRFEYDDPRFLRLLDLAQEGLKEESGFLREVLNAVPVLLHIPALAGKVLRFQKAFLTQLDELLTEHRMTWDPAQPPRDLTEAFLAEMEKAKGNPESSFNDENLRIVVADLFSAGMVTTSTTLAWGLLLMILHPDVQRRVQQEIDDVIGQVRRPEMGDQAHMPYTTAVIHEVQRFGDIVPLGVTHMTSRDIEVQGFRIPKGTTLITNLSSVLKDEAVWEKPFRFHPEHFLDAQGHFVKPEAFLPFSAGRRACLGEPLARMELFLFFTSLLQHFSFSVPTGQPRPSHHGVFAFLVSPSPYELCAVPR

For `Cc1ccc(-n2nc(C(=O)N3C[C@@H](C)N[C@@H](C)C3)nc2-c2ccc3c(c2)N(C2CCCC2)[C@H](C)C(=O)N3C)cc1`, the Activity [1] was 70 to 100%, the Activity [2] was 70 to 100% and the AUC(0-t) [3] was 726 ng·h/mL. The inhibition [4] was “Active”, the Tmax [5] was 1 h and the AUC(0-t) [6] was 16700 ng·h/mL. The AUC(0-inf) [7] was 82400 ng·h/mL, the Activity [8] was “Active” and the Activity [9] was “Active”. For the same molecule, the TDI [10] was “Not Active”, the Activity [11] was “Active” and the inhibition [12] was “Dose-dependent effect”. The Tmax [13] was 0.9 h, the Activity [14] was “Active” and the AUC(0-inf) [15] was 4310 ng·h/mL. It also gave a bioavailability [16] of 18.2%, an AUC(0-inf) [17] of 2340 ng·h/mL and an Activity [18] of 70 to 100%. For the same molecule, the half-life [19] was 5 h, the Activity [20] was “Dose-dependent effect” and the Activity [21] was “Dose-dependent effect”. For the same molecule, the TDI [22] was “Not Active”, the Activity [23] was “Dose-dependent effect” and the inhibition [24] was “Dose-dependent effect”. For the same molecule, the Activity [25] was “Active”, the Activity [26] was 70 to 100% and the half-life [27] was 6.3 h. The AUC(0-inf) [28] was 1270 ng·h/mL, the BPR [29] was 13.9% and the Activity [30] was “Active”. The inhibition [31] was “inactive”.
